In brackets after ≈: the same amount, converted by molar mass.
How the values were obtained:
Assay type in all cases: functional
Staphylococcus aureus = experiment: Antibacterial activity against methicillin-resistant Staphylococcus aureus NRS384 USA300 after 18 to 20 hrs by broth microdilution assay
Procedure, shortened: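 Broth microdilution per CLSI. Strains grown aerobically overnight on tryptone soy agar at 37 °C, adjusted to 0.5 McFarland, then diluted in cation-adjusted Mueller-Hinton broth to about 5 × 10^5 CFU/mL. Compounds (10 mg/mL DMSO stocks) serially diluted. Incubated aerobically at 37 °C for 18-20 h. MIC is the lowest concentration with no visible growth.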

Acinetobacter baumannii [1] = experiment: Antibacterial activity against Acinetobacter baumannii ATCC 19606; settings: ATCC 19606 = CIP 70.34 = JCM 6841
Escherichia coli [2] = experiment: Antibacterial activity against Escherichia coli BW25113
Escherichia coli [3] = experiment: Antibacterial activity against TolC-deficient Escherichia coli JW55031
Escherichia coli [4] = experiment: Antibacterial activity against Escherichia coli ATCC 25922
Klebsiella pneumoniae [5] = experiment: Antibacterial activity against Klebsiella pneumoniae BAA-1706
Pseudomonas aeruginosa [6] = experiment: Antibacterial activity against Pseudomonas aeruginosa ATCC 27853
Pseudomonas aeruginosa [7] = experiment: Antibacterial activity against Pseudomonas aeruginosa ATCC 15442
Acinetobacter baumannii [8] = experiment: Bactericidal activity against Acinetobacter baumannii ATCC 19606; settings: ATCC 19606 = CIP 70.34 = JCM 6841
Escherichia coli [9] = experiment: Bactericidal activity against Escherichia coli BW25113
Escherichia coli [10] = experiment: Bactericidal activity against TolC-deficient Escherichia coli JW55031
Escherichia coli [11] = experiment: Bactericidal activity against Escherichia coli ATCC 25922
Klebsiella pneumoniae [12] = experiment: Bactericidal activity against Klebsiella pneumoniae BAA-1706
Pseudomonas aeruginosa [13] = experiment: Bactericidal activity against Pseudomonas aeruginosa ATCC 27853
Pseudomonas aeruginosa [14] = experiment: Bactericidal activity against Pseudomonas aeruginosa ATCC 15442

In the case of `C/C(=N\NC(=N)N)c1sc(-c2ccc(N3CCCCC3C)cc2)nc1C` (configuration not stated), the MIC (Staphylococcus aureus) is reported as 8 µg/mL (≈ 21.6 µM).

`C/C(=N\NC(=N)N)c1sc(-c2ccc(N3CCOCC3)cc2)nc1C` showed an MIC (Staphylococcus aureus) of over 128 µg/mL.

Work on GENTAMICIN yielded an MIC (Acinetobacter baumannii [1]) of 32 µg/mL, an MIC (Escherichia coli [2]) of under 0.5 µg/mL and an MIC (Escherichia coli [3]) of under 0.5 µg/mL. For the same compound, the MIC (Escherichia coli [4]) was 1 µg/mL, the MIC (Klebsiella pneumoniae [5]) was 4 µg/mL and the MIC (Pseudomonas aeruginosa [6]) was 2 µg/mL. The MIC (Pseudomonas aeruginosa [7]) was 2 µg/mL, the MBC (Acinetobacter baumannii [8]) was 32 µg/mL and the MBC (Escherichia coli [9]) was under 0.5 µg/mL. The MBC (Escherichia coli [10]) was under 0.5 µg/mL, the MBC (Escherichia coli [11]) was 1 µg/mL and the MBC (Klebsiella pneumoniae [12]) was 4 µg/mL. The MBC (Pseudomonas aeruginosa [13]) was 4 µg/mL and the MBC (Pseudomonas aeruginosa [14]) was 2 µg/mL.

For `C/C(=N\NC(=N)N)c1sc(-c2ccc(N3CCN(C)CC3)cc2)nc1C`, the MIC (Staphylococcus aureus) was 64 µg/mL (≈ 172 µM).

With `C/C(=N\NC(=N)N)c1sc(-c2ccc(-n3ccnc3)cc2)nc1C` the MIC (Staphylococcus aureus) was 16 µg/mL (≈ 47.1 µM).

`C/C(=N\NC(=N)N)c1sc(-c2ccc(N3CCSC3)cc2)nc1C` was tested, and the MIC (Staphylococcus aureus) was over 128 µg/mL.

Work on `C/C(=N\NC(=N)N)c1sc(-c2ccc(N3CCSCC3)cc2)nc1C` yielded an MIC (Staphylococcus aureus) of 32 µg/mL (≈ 85.4 µM).

With `C/C(=N\NC(=N)N)c1sc(-c2ccc(N3CCCCCCC3)cc2)nc1C` the MIC (Staphylococcus aureus) was 128 µg/mL (≈ 333 µM).

With `C/C(=N\NC(=N)N)c1sc(-c2ccc(N3CCCC3)cc2)nc1C` the MIC (Staphylococcus aureus) was 16 µg/mL (≈ 46.7 µM).
